Measurements: ChEMBL document CHEMBL3526018, “Metabolites of PPI-2458, a selective, irreversible inhibitor of methionine aminopeptidase-2: structure determination and in vivo activity” (Drug Metab Dispos, 2013)
The source made the active and inactive calls. The calls are words filed in the database; no cut-off is given here.

What was measured:
CYP3A4 (Homo sapiens) [1] = assay: Activity of human recombinant CYP3A4 assessed as ((3R,4S,5S,6R)-5-methoxy-4-((2R,3R)-2-methyl-3-(3-methylbut-2-en-1-yl)oxiran-2-yl)-1-oxaspiro[2.5]octan-6-yl ((R)-1-amino-3-hydroxy-3-methyl-1-oxobutan-2-yl)carbamate) formation; settings: recombinant enzyme
Rattus norvegicus [2] = assay: Inhibition of MetAP2 level in Sprague-Dawley rat lymph nodes assessed as free enzyme level at 0.3 mg/kg, po by ELISA; format: functional, organism-based; design: dose 0.3 mg/kg
In short: (§1)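 Male Sprague-Dawley rats (200-225 g, n=3 per group) were dosed once IV at 0.3 mg/kg or PO at 0.3 or 3.0 mg/kg, in 11% HPCD in water. Blood, liver, lung, thymus and pooled non-mesenteric lymph nodes were taken at ~24 h and lysed or homogenized with NP-40. Free MetAP2 was measured by ELISA and expressed as % of vehicle.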

CYP3A4 (Homo sapiens) [3] = assay: Activity of human recombinant CYP3A4 assessed as ((3R,4S,5S,6R)-4-((2R,3R)-3-(((S)-3,3-dimethyloxiran-2-yl)methyl)-2-methyloxiran-2-yl)-5-methoxy-1-oxaspiro[2.5]octan-6-yl ((R)-1-amino-3-methyl-1-oxobutan-2-yl)carbamate) formation; settings: recombinant enzyme
Liver [4] = assay: Metabolic stability in rat liver S9 fraction assessed as retention time of glutathione conjugate at 5 mM by LC/MS analysis; format: ADME, subcellular; settings: s9, 5000 µM
Rattus norvegicus [5] = assay: Inhibition of MetAP2 level in Sprague-Dawley rat liver assessed as free enzyme level at 3 mg/kg, po by ELISA; format: functional, organism-based; design: dose 3 mg/kg
In short: as §1

Liver microsome [6] = assay: Metabolic stability in rat liver microsomes assessed as retention time of ((3R,4S,5S,6R)-4-((2R,3R)-3-(((R)-3,3-dimethyloxiran-2-yl)methyl)-2-methyloxiran-2-yl)-5-methoxy-1-oxaspiro[2.5]octan-6-yl ((R)-1-amino-3-methyl-1-oxobutan-2-yl)carbamate) at 5 mM by LC/MS analysis; format: ADME; settings: 5000 µM
In short: (§2)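 Liver microsomes (pooled male/female) in 100 mM KPO4 pH 7.4 with PPI-2458 (5 mM stock), pre-incubated 5 min at 37°C, then 10 mM NADPH added; 20 min at 37°C with shaking. Time-zero and no-NADPH controls. Quenched with CH3CN; supernatant dried and redissolved in water. Analysed by LC-MS, ESI+ full scan 300–800 amu, C18 column, 10→50% B gradient.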

CYP3A5 (Homo sapiens) [7] = assay: Activity of human recombinant CYP3A5 assessed as ((3R,4S,5S,6R)-4-((2R,3R)-3-(((S)-3,3-dimethyloxiran-2-yl)methyl)-2-methyloxiran-2-yl)-5-methoxy-1-oxaspiro[2.5]octan-6-yl ((R)-1-amino-3-methyl-1-oxobutan-2-yl)carbamate) formation; settings: recombinant enzyme
Liver microsome [8] = assay: Metabolic stability in human liver microsomes assessed as retention time of ((3R,4S,5S,6R)-5-methoxy-4-((2R,3R)-2-methyl-3-(3-methylbut-2-en-1-yl)oxiran-2-yl)-1-oxaspiro[2.5]octan-6-yl ((R)-1-amino-3-hydroxy-3-methyl-1-oxobutan-2-yl)carbamate) at 5 mM by LC/MS analysis; format: ADME; settings: 5000 µM
In short: as §2

CYP3A5 (Homo sapiens) [9] = assay: Activity of human recombinant CYP3A5 assessed as ((3R,4S,5S,6R)-4-((2R,3R)-3-(((R)-3,3-dimethyloxiran-2-yl)methyl)-2-methyloxiran-2-yl)-5-methoxy-1-oxaspiro[2.5]octan-6-yl ((R)-1-amino-3-methyl-1-oxobutan-2-yl)carbamate) formation; settings: recombinant enzyme
Liver microsome [10] = assay: Metabolic stability in dog liver microsomes assessed as retention time of ((3R,4S,5S,6R)-4-((2R,3R)-3-(((R)-3,3-dimethyloxiran-2-yl)methyl)-2-methyloxiran-2-yl)-5-methoxy-1-oxaspiro[2.5]octan-6-yl ((R)-1-amino-3-methyl-1-oxobutan-2-yl)carbamate) at 5 mM by LC/MS analysis; format: ADME, Canis lupus familiaris; settings: 5000 µM
[11] = AUC (0 to t hrs) in non-Hodgkin lymphoma patient at 15 mg, po alternate days for 21 days; format: ADME, organism-based; settings: human, in vivo
In short: (§3)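 Oral PPI-2458 given every other day to lymphoma patients. Plasma sampled pre-dose and at 15 min, 30 min, 1, 2, 3, 4, 6, 8, 24 and 48 h after the first dose. Parent and metabolites were measured by LC-MS/MS after protein precipitation, evaporation and reconstitution. CL/F was computed only for parent and summed analytes. For metabolites, t1/2 is an apparent first-phase value.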

Liver microsome [12] = assay: Metabolic stability in dog liver microsomes assessed as retention time of ((3R,4S,5S,6R)-4-((2R,3R)-3-(((S)-3,3-dimethyloxiran-2-yl)methyl)-2-methyloxiran-2-yl)-5-methoxy-1-oxaspiro[2.5]octan-6-yl ((R)-1-amino-3-methyl-1-oxobutan-2-yl)carbamate) at 5 mM by LC/MS analysis; format: ADME, Canis lupus familiaris; settings: 5000 µM
CYP3A5 (Homo sapiens) [13] = assay: Activity of human recombinant CYP3A5 assessed as ((3R,4S,5S,6R)-4-((2R,3R)-3-(((S)-3,3-dimethyloxiran-2-yl)methyl)-2-methyloxiran-2-yl)-5-methoxy-1-oxaspiro[2.5]octan-6-yl ((R)-1-amino-3-methyl-1-oxobutan-2-yl)carbamate) formation per pmol of enzyme
Cytochrome P450 3A4 = Cytochrome P450 3A4 (Homo sapiens, UniProt P08684); assay: Inhibition of CYP3A4 activity in human liver microsomes using nifedipine as a substrate by LC/MS analysis; format: ADME
Rattus norvegicus [14] = assay: Inhibition of MetAP2 level in Sprague-Dawley rat lung assessed as free enzyme level at 3 mg/kg, po by ELISA; format: functional, organism-based; design: dose 3 mg/kg
In short: as §1

Rattus norvegicus [15] = assay: Inhibition of MetAP2 level in Sprague-Dawley rat liver assessed as free enzyme level at 0.3 mg/kg, iv by ELISA; format: functional, organism-based; design: dose 0.3 mg/kg
In short: as §1

Liver [16] = assay: Metabolic stability in mouse liver microsomes assessed as retention time of ((3R,4S,5S,6R)-4-((2R,3R)-3-((E)-4-hydroxy-3-methylbut-2-en-1-yl)-2-methyloxiran-2-yl)-5-methoxy-1-oxaspiro[2.5]octan-6-yl((R)-1-amino-3-methyl-1-oxobutan-2-yl)carbamate) at 5 mM by LC/MS analysis; format: ADME; settings: 5000 µM
In short: as §2

CYP3A4 (Homo sapiens) [17] = assay: Activity of human recombinant CYP3A4 assessed as ((3R,4S,5S,6R)-5-methoxy-4-((2R,3R)-2-methyl-3-(3-methylbut-2-en-1-yl)oxiran-2-yl)-1-oxaspiro[2.5]octan-6-yl ((R)-1-amino-3-hydroxy-3-methyl-1-oxobutan-2-yl)carbamate) formation per pmol of enzyme
[18] = Half life in non-Hodgkin lymphoma patient at 15 mg, po alternate days for 21 days; format: ADME, organism-based; settings: human, in vivo
In short: as §3

CYP3A5 (Homo sapiens) [19] = assay: Ratio of Vmax to Km for human recombinant CYP3A5 assessed as ((3R,4S,5S,6R)-4-((2R,3R)-3-((E)-4-hydroxy-3-methylbut-2-en-1-yl)-2-methyloxiran-2-yl)-5-methoxy-1-oxaspiro[2.5]octan-6-yl((R)-1-amino-3-methyl-1-oxobutan-2-yl)carbamate) formation; settings: recombinant enzyme

Sequence of Cytochrome P450 3A4 (P08684 whole entry): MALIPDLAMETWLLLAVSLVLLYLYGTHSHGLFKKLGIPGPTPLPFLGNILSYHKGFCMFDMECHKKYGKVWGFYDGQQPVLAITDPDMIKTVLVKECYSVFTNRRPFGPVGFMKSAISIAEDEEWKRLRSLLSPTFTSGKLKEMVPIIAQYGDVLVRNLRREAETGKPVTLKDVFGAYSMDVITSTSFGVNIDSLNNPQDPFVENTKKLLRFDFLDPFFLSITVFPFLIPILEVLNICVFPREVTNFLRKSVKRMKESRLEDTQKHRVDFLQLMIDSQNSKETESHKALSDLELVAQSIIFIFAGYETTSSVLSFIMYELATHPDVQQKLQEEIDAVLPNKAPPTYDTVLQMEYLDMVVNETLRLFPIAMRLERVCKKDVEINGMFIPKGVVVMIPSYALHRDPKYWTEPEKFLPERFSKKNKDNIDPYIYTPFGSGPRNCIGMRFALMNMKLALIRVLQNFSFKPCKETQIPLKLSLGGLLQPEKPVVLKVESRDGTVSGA

CO[C@@H]1[C@H](OC(=O)N[C@@H](C(N)=O)C(C)C)CC[C@]2(CO2)[C@H]1[C@@]1(C)O[C@@H]1CC=C(C)C [PPI-2458]
Km (CYP3A4 (Homo sapiens) [1]): 27 µM | inhibition (Rattus norvegicus [2]): Active | Km (CYP3A4 (Homo sapiens) [3]): 15 µM | Retention_time (Liver [4]): 20.8 min | inhibition (Rattus norvegicus [5]): Active | Drug metabolism (Liver microsome [6]): metabolite_detected | Km (CYP3A5 (Homo sapiens) [7]): 17 µM | Drug metabolism (Liver microsome [8]): metabolite_detected | Km (CYP3A5 (Homo sapiens) [9]): 17 µM | Drug metabolism (Liver microsome [10]): metabolite_detected | AUC(0-t) at 504 h [11]: 43.9 ng·h/mL | Drug metabolism (Liver microsome [12]): metabolite_detected | Vmax (CYP3A5 (Homo sapiens) [13]): 1.42 pmol/min | Ki (Cytochrome P450 3A4): 403 µM | inhibition (Rattus norvegicus [14]): Active | inhibition (Rattus norvegicus [15]): Active | Drug metabolism (Liver [16]): metabolite_detected | Vmax (CYP3A4 (Homo sapiens) [17]): 0.51 pmol/min | half-life [18]: 1.6 h | Vmax/Km (CYP3A5 (Homo sapiens) [19]): 0.031 µL/min
